Laboratory results: BindingDB's records for doi:10.1021/ml100053y (2010)
pKi: −log10 of the molar value.

Biological target: T1, 5-hydroxytryptamine receptor 1A (Homo sapiens, UniProt P08908)
T1 sequence (P08908 whole entry): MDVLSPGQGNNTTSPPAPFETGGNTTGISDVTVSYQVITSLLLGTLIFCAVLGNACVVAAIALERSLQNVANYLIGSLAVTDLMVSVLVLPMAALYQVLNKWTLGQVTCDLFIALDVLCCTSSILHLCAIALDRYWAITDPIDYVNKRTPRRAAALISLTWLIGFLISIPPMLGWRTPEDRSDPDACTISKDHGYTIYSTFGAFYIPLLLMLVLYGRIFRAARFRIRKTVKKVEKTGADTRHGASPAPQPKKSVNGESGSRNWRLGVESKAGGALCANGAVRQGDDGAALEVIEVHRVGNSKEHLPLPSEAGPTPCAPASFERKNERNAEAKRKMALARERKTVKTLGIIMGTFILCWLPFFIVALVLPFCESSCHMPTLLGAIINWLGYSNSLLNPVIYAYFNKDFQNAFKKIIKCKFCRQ
Assay: Displacement of [3H]8-OH-DPAT from human 5HT1A receptor expressed in EBNA gene-positive HEK293 cells after 120 mins
Method in brief: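 Radioligand competition binding with [3H]-8-hydroxy-DPAT on membranes from transfected HEK-293 EBNA cells expressing h5-HT1AR. Buffer was 50 mM Tris-HCl, 0.5 mM MgSO4, pH 7.4. Ki was obtained from IC50 by the Cheng-Prusoff equation. Values are means ± SEM of 2–4 independent experiments, each run in triplicate.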

Structure (SMILES)	pKi
O=c1n(CCCCN2CCN(c3cccc4ccccc34)CC2)c(O)c2n1CCC2 [2-[4-(4-Naphthalen-1-yl-piperazin-1-yl)-butyl]-tetrahydro-pyrrolo[1,2-c]imidazole-1,3-dione]	8.62
CN(C)S(=O)(=O)c1ccc2cccc(N3CCN(CCCCn4c(O)c5n(c4=O)CCC5)CC3)c2c1 [8-{4-[4-(1,3-Dioxotetrahydro-1H-pyrrolo[1,2-c]imidazol-2(3H)-yl)butyl]piperazin-1-yl}-N,N-dimethylnaphthalene-2-sulfonamide]	8.62
